≈ marks a conversion by molar mass, not a printed value. Calls of active or inactive are those of the source. The rule behind the calls is not given here.
Key:
Cavia porcellus = organism: Cavia porcellus; test: Anticholinergic activity was determined in vitro by measuring their effect on the acetylcholine chloride induced contraction of guinea pig ileum; format: functional
Procedure, shortened: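 Ileum was isolated from female guinea pigs (200–500 g) killed with CO2. Acetylcholine chloride was added in rising concentrations up to maximal response. Test compound was given 2 min before the agonist, with antagonism assessed against the maximal acetylcholine dose. Full concentration–response curves were run.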

Rattus norvegicus [1] = test: Antisecretory activity was evaluated in acute gastric fistula of rat after peroral administration; format: functional; conditions: Stomach, po
Procedure, shortened: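 Female Sprague-Dawley rats (120–160 g), food-deprived ≥18 h, given drug or vehicle (0.5% methocel) orally 1 h before surgery. Under ether anesthesia a flanged polyethylene cannula was placed in the fundic stomach. The first 30-min collection was discarded, then two 1-h samples were taken. Volume was measured and acidity titrated to pH 7 with 0.01 N NaOH. ED50 = dose giving 50% inhibition of total acid output vs controls, by least-squares regression.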

Rattus norvegicus [2] = test: Antisecretory activity was evaluated in acute gastric fistula of rat after intraperitoneal administration; format: functional; conditions: Stomach, ip
Rattus norvegicus [3] = test: Antisecretory activity was evaluated in acute gastric fistula of rat after intravenous administration; format: functional; conditions: Stomach
Rattus norvegicus [4] = test: Antisecretory activity was evaluated in acute gastric fistula of rat after administration of 40 mg/kg; I=inactive; format: functional, organism-based; parameters: dose 40 mg/kg; conditions: Stomach

Compound `CC(O)CCCCCC/N=C/N1CCC(C(c2ccccc2)c2ccccc2)CC1` (stereo not drawn) has an IC50 (Cavia porcellus) of 1.7 µg/mL (≈ 4.18 µM) and an ED50 (Rattus norvegicus [1]) of 8.9 mg/kg.

`Cl.O.O=C([O-])CCCCCCC/N=C/N1CCC(C(c2ccccc2)c2ccccc2)CC1.O=C([O-])CCCCCCC/N=C/N1CCC(C(c2ccccc2)c2ccccc2)CC1.[Zn+2]` showed an IC50 (Cavia porcellus) of 1.2 µg/mL.

Compound `CC(=O)CCCCCC/N=C/N1CCC(C(c2ccccc2)c2ccccc2)CC1` has an IC50 (Cavia porcellus) of 2.2 µg/mL (≈ 5.44 µM), an ED50 (Rattus norvegicus [2]) of 1.5 mg/kg and an ED50 (Rattus norvegicus [1]) of 10.5 mg/kg.

`CN/C(=N\CCSCc1nc[nH]c1C)NC#N` [CIMETIDINE] showed an ED50 (Rattus norvegicus [1]) of 7.6 mg/kg.

With `OCCCCCC/N=C/N1CCC(C(c2ccccc2)c2ccccc2)CC1` the ED50 (Rattus norvegicus [3]) was 4.5 mg/kg, the IC50 (Cavia porcellus) was 0.26 µg/mL (≈ 0.687 µM) and the ED50 (Rattus norvegicus [2]) was 2 mg/kg. It also gave an ED50 (Rattus norvegicus [1]) of 11.2 mg/kg.

`C/C(CCCCCC/N=C\N1CCC(C(c2ccccc2)c2ccccc2)CC1)=N\O.O=S(=O)(O)c1ccc2ccccc2c1` was tested, and the IC50 (Cavia porcellus) was 4.1 µg/mL, the ED50 (Rattus norvegicus [2]) was 8.8 mg/kg and the ED50 (Rattus norvegicus [1]) was 12.5 mg/kg.

`CCCCCCCC/N=C/N1CCC(C(c2ccccc2)c2ccc(O)cc2)CC1.O=S(=O)(O)c1ccc2ccccc2c1` (stereo not drawn) was tested, and the IC50 (Cavia porcellus) was 0.96 µg/mL, the ED50 (Rattus norvegicus [2]) was 3.1 mg/kg and the ED50 (Rattus norvegicus [1]) was > 40 mg/kg.

For `O=CN1CCC(C(c2ccccc2)c2ccccc2)CC1`, the IC50 (Cavia porcellus) was 21.9 µg/mL (≈ 78.4 µM) and the ED50 (Rattus norvegicus [4]) was “inactive”.

`CC1(CCCCCC/N=C\N2CCC(C(c3ccccc3)c3ccccc3)CC2)OCCO1.O=C(O)/C=C/C(=O)O` showed an IC50 (Cavia porcellus) of 1.96 µg/mL, an ED50 (Rattus norvegicus [2]) of 0.98 mg/kg and an ED50 (Rattus norvegicus [1]) of 4.8 mg/kg.

With `OCCCCCCCC/N=C/N1CCC(C(c2ccccc2)c2ccccc2)CC1` the ED50 (Rattus norvegicus [3]) was 9.7 mg/kg, the IC50 (Cavia porcellus) was 0.29 µg/mL (≈ 0.713 µM) and the ED50 (Rattus norvegicus [2]) was 0.44 mg/kg. It also gave an ED50 (Rattus norvegicus [1]) of 8.5 mg/kg.

With `CCCCCCCC/N=C\N1CCC(C(c2ccccc2)c2ccc(OC)cc2)CC1.O=C(O)/C=C/C(=O)O` (stereo not drawn) the IC50 (Cavia porcellus) was 1.9 µg/mL, the ED50 (Rattus norvegicus [2]) was 0.63 mg/kg and the ED50 (Rattus norvegicus [1]) was 15.7 mg/kg.

Compound `CCCCCCCC/N=C/N1CCC(C(c2ccccc2)c2ccccc2)CC1` [FENOCTIMINE] has an ED50 (Rattus norvegicus [3]) of 1.1 mg/kg, an IC50 (Cavia porcellus) of 1.8 µg/mL (≈ 4.61 µM) and an ED50 (Rattus norvegicus [2]) of 0.6 mg/kg. The ED50 (Rattus norvegicus [1]) was 3.9 mg/kg.

`CN1[C@@H]2CC[C@H]1C[C@@H](OC(=O)C(CO)c1ccccc1)C2` (stereo partly drawn) [ATROPINE] showed an IC50 (Cavia porcellus) of 0.0038 µg/mL (≈ 0.0131 µM) and an ED50 (Rattus norvegicus [1]) of 1.1 mg/kg.

`COC(=O)CCCCCCC/N=C/N1CCC(C(c2ccccc2)c2ccccc2)CC1.O=C(O)/C=C/C(=O)O` gave an ED50 (Rattus norvegicus [3]) of 4.7 mg/kg, an IC50 (Cavia porcellus) of 0.3 µg/mL and an ED50 (Rattus norvegicus [1]) of 10.1 mg/kg.

Source: ChEMBL document CHEMBL1123743, “Antisecretory activity of human, dog, and rat metabolites of fenoctimine” (J Med Chem, 1987)
